The source made the active and inactive calls. No cut-off for these calls is given here.
Tests used:
Hep 3B2 [1] = assay: Induction of erythropoietin gene expression in human Hep3B cells assessed as concentration resulting in five fold induction by luciferase reporter assay relative to control; assay type: functional
In short: (§1)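 Hep3B epo-3 cells carrying an EPO-luciferase reporter; compounds tested at 0.1 to 30 µM, in triplicate in at least three experiments. Read-out is the ratio of light units with compound to a 0.5% DMSO vehicle control. TIR5x is the concentration giving fivefold induction; TIRmax is the minimum concentration giving maximum-fold induction. 10 µM CoCl2 served as positive control.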

Hep 3B2 [2] = assay: Induction of erythropoietin gene expression in human Hep3B cells assessed as concentration resulting in maximum fold induction by luciferase reporter assay relative to control; assay type: functional; in short: as §1
Hep 3B2 [3] = assay: Induction of erythropoietin protein expression in human Hep3B cells assessed per ml of protein at 10 uM by ELISA relative to control; assay type: functional
In short: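 Hep3B epo-3 cells incubated 24 h with compound at a single 10 µM; native EPO secreted into culture measured by human EPO ELISA kit, in mU/mL culture, against a 0.5% DMSO vehicle control; 10 µM CoCl2 as positive control.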

[4] = Cytotoxicity against human Hep3B cells after 48 hrs by MTT assay; assay type: functional, Hep 3B2
In short: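 Hep3B epo-3 cells, 48 h exposure, standard MTT assay; value is concentration giving 90% inhibition (IC90).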

Structure (SMILES): Cc1cc(C2CCCCC2)n(O)c(=O)c1.NCCO [CICLOPIROX OLAMINE]
- Activity (Hep 3B2 [1]): 3 µM
- Activity (Hep 3B2 [2]): 15 µM
- Activity (Hep 3B2 [3]): 99 mU/mL
- IC90 [4]: > 20 µM

Structure (SMILES): C=C[C@]1(C)C[C@H](C)C[C@H](C)[C@H]1c1c(OC)ccn(OC)c1=O
- Activity (Hep 3B2 [1]): inactive
- Activity (Hep 3B2 [2]): inactive

Structure (SMILES): C=C[C@]1(C)C[C@H](C)C[C@H](C)[C@H]1c1c(O)ccn(O)c1=O
- Activity (Hep 3B2 [1]): 0.3 µM
- Activity (Hep 3B2 [2]): 0.7 µM
- Activity (Hep 3B2 [3]): 120 mU/mL
- IC90 [4]: > 20 µM

— ChEMBL document CHEMBL1157279, “8-methyl-pyridoxatin: A novel N-hydroxy pyridone from fungus OS-F61800 that induces erythropoietin in human cells” (1999)
